According to the EternaBench riboswitch data:

Test system: MS2 coat protein
Test: apparent Kd, MS2 coat protein; higher = weaker binding; RNA-MaP array; FMN 200 µM where present
Outline: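 Designs were transcribed by stalled E. coli RNA polymerase on Illumina sequencing-chip clusters. They were titrated with SNAP-549-labelled MS2 coat protein from 0.7 or 1.5 nM, doubling to 3 µM, in 100 mM Tris-HCl pH 7.5, 80 mM KCl, 4 mM MgCl2, BSA, DTT, yeast tRNA and Tween-20, without and then with constant ligand. The apparent Kd is the median of filtered per-cluster fits after normalisation of green signal to red-channel RNA signal and control-cluster median Fmax.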

[1] = designed as: OFF switch for flavin mononucleotide, no ligand
[2] = ligand present: flavin mononucleotide, designed as: OFF switch for flavin mononucleotide
[3] = designed as: ON switch for flavin mononucleotide, no ligand
[4] = ligand present: flavin mononucleotide, designed as: ON switch for flavin mononucleotide

UUAAUUUGGUGAUAUUAUGACAUUAGAAGGCUGUACAUGUUGAUACAUGAGGAUCACCCAUGUAUAGAGGAUAUAGACAAUUUU
apparent Kd [1]: 48 nM | apparent Kd [2]: 105 nM

UUACAGCACGGGUAGGAUAUGUAGGGUGGUACAUGAGGAUCACCCAUGUAUCCACCCUUCUAACGGCAGAAGGGCCUGUCGCUGC
apparent Kd [3]: 31.8 nM | apparent Kd [4]: 20.9 nM

UUACAGUGCGGGUAGGAUAUGUAGGGUGGUACAUGAGGAUCACCCAUGUAUCCACCCUUCGACCGGCAGAAGGGCCUGUCACUAC
apparent Kd [3]: 17.1 nM | apparent Kd [4]: 20.5 nM

UUACAUACAAAGGUACAUGAGGAUCACCCAUGUUUAUUGGGAAGAAGGGUAACAGUAUUACAUAUAUAGGAUAUUUCACAAAUG
apparent Kd [3]: 90.6 nM | apparent Kd [4]: 69.8 nM

UUACUACAUGAGGAUCACCCAUGUCAGGAUAUUGGAUAUGCCUUGGAAUACGUGUUUACAAGAAGGGACUAUAU
apparent Kd [1]: 23.4 nM | apparent Kd [2]: 21.4 nM

UUACUACAUGAGGAUCACCCAUGUCAGGAUAUUGUAUAUACCUUGGAAUACGUGUCUACAAGAAGGGACUAUAU
apparent Kd [1]: 23.7 nM | apparent Kd [2]: 22.5 nM

UUACUACAUGAGGAUCACCCAUGUCAGGAUAUUGUCUAUACUUUGGAAUAUGUGUCGACAAGAAGGGACUAUAU
apparent Kd [1]: 23.5 nM | apparent Kd [2]: 39.9 nM

UUAGAAAUGUUAGGAUAUUAAUAUUUUUUUAGUAUGAUCUACAUGAGGAUCACCCAUGUUAAAAUUAAGAAGGAACAUUUUAUU
apparent Kd [1]: 69.7 nM | apparent Kd [2]: 56.9 nM

UUAGAAUUGUUAGGAUAUUAAUUAUUUUUUAGUAUGAUCUACAUGAGGAUCACCCAUGUUAAAUAUAAGAAGGAACGUUAUAUU
apparent Kd [1]: 63.6 nM | apparent Kd [2]: 63.6 nM

UUAGAGGAUUGAGGAUAUGCAGAGAGAUUAUGCGCGUCGCGCACAUGAGGAUCACCCAUGUAAGAGCAGAAGGUAACUAUGAUC
apparent Kd [1]: 24.3 nM | apparent Kd [2]: 21.8 nM

UUAGGAGUUGUAGGAUAUCGGAUAGAAUGUAAACGAGAAGGACAUGAGGAUCACCCAUGUAUUGAAGAGAAGAGAGAGAGAGAG
apparent Kd [1]: 24.5 nM | apparent Kd [2]: 21.1 nM

UUAUAUAAGGUGUAGCUAGACAUGCAAGAAGGGUGAAGAACAUGAGGAUCACCCAUGUAGACGGUACAGGAUAUUGAUUGACGA
apparent Kd [3]: 340 nM | apparent Kd [4]: 166 nM

UUAUGAGAGCAGGAUAUCUUAUAUGUGUAUUAAAGAGAAGGGCUCACAUGAGGAUCACCCAUGUGGUCCUAGAU
apparent Kd [1]: 44.2 nM | apparent Kd [2]: 309 nM

UUAUGAGCGAUAGGAUAUACUGAGAUUGAAUGGGUAGAAGGAUCGAUCGUGUAGAAGACAUGAGGAUCACCCAUGUUACGGGCC
apparent Kd [3]: 97 nM | apparent Kd [4]: 218 nM

UUAUGAUAGAUAGGAUAUACAUUGGAUUUAAAAGUAGAAGGAUCAAGUGGGAAAUGAACAUGAGGAUCACCCAUGUAAUAGGUU
apparent Kd [3]: 109 nM | apparent Kd [4]: 78.6 nM

UUAUGAUAGAUAGGAUAUACUAUGGUUUAAGAAGUAGAAGGAUCAAUUGGGAAAUGUACAUGAGGAUCACCCAUGUUAUAGGUU
apparent Kd [3]: 37.1 nM | apparent Kd [4]: 33.7 nM

UUAUGCUUUGAGAAGGUUCAAACUACAUAUUGCGCACAUGAGGAUCACCCAUGUUGGUGAAUAAGAAAGGAUAUUAGACUGUGC
apparent Kd [1]: 267 nM | apparent Kd [2]: 165 nM

UUAUGGUUCAAGAAGGAUGUAUUUGACUUAUACAUAGGAUAUUGUUAAAUUGAUAAUUAAUGUAACAUGAGGAUCACCCAUGUA
apparent Kd [3]: 8.1 nM | apparent Kd [4]: 7.39 nM

UUAUGUUAUGUAGGAUAUCACUUUAAUUGAUUAAUAUAUGAAUAUAGAAUUUGAGAAGGACAUUUACAUGAGGAUCACCCAUGU
apparent Kd [1]: 12.3 nM | apparent Kd [2]: 8.5 nM

UUAUGUUUUGUAGGAUAUCAUUAGUUAUGUAUUUUAAUUGAAAUUUAGAUAUGAGAAGGACAUUUACAUGAGGAUCACCCAUGU
apparent Kd [1]: 17.4 nM | apparent Kd [2]: 11.1 nM

UUAUUAUAUGUAGGAUAUGCAUAUUAUUAUUAUGCAGAAGGACAUGAGGAUCACCCAUGUAUAUUAUUAUUAUAUAUUAUAUAU
apparent Kd [1]: 30.1 nM | apparent Kd [2]: 53.7 nM

UUAUUAUAUGUAGGAUAUGCAUAUUAUUAUUGUGCAGAAGGACAUGAGGAUCACCCAUGUAUACUAUUAUUAUAUAUUAUAUAU
apparent Kd [1]: 10.8 nM | apparent Kd [2]: 13.6 nM

UUAUUGGGACAGAAGGGCAUUUACAUGAGGAUCACCCAUGUGUAUAGUUGCAGGAUAUGUAUUACAUGUGAAUCAUCAAAGUGC
apparent Kd [3]: 75.5 nM | apparent Kd [4]: 25.5 nM
